Source: PubChem BioAssay (several laboratories)
Compounds with a hit are over-represented: about 1.6% of the library has one in this group of screens.
HKDC1 inhibitor: HKDC1 hexokinase inhibitors, primary screen, biochemical, fluorescence, uHTS | 340,000 compounds, 0.16% hits | inhibition, % at 20 µM | Q2TB90 | recombinant HKDC1, G6PDH/diaphorase resazurin coupled fluorescence;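 active = inhibition above about 35% when tested at 20 µM, limit read from the data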;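 also: plate controls were DMSO wells with enzyme for no effect and DMSO wells lacking enzyme for full effect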
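Material: recombinant HKDC1 hexokinase; Amount: HKDC1 at 5 µg/mL; Medium: Tris pH 8.0 buffer with MgCl2, Tween-20, BSA, BME; Schedule: 90 min reaction incubation at room temperature, dark; Technique: coupled resazurin fluorescence, excitation 525 nm, emission 613 nm.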
PfGluPho inh: PfG6PD enzyme inhibitors, primary screen, biochemical, fluorescence intensity, uHTS; inhibition, % at 20 µM; glucose-6-phosphate dehydrogenase-6-phosphogluconolactonase (Plasmodium falciparum 3D7); PfGluPho enzyme, NADPH resazurin-diaphorase fluorescence; 350,000 compounds, 0.78% hits;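 active = inhibition reaching at least a set limit at 20 µM in the primary screen, cut at about 59% in these data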;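 also: 0% = DMSO wells with substrate and 100% = DMSO wells lacking glucose-6-phosphate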
PKA-R2B act: activators of PKA-R2B holoenzyme, primary screen, biochemical, fluorescence polarization, Cy5-IP20, human; PKA-R2B holoenzyme dissociation; R2B truncated from residue 108, S112A mutant; 0% DMSO only, 100% 113 µM cGMP; activation, % at 11.4 µM; cAMP-dependent protein kinase catalytic subunit beta (Homo sapiens) + cAMP-dependent …; 340,000 compounds, 0.079% hits;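 active = activation above a cutoff set at the mean over all compounds plus 3 SD, cut at about 18% in these data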;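 also: higher means more holoenzyme dissociation and a rise in polarization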
Target sequence (P31323 whole entry, looked up, other chains not shown, the tested form may be a part): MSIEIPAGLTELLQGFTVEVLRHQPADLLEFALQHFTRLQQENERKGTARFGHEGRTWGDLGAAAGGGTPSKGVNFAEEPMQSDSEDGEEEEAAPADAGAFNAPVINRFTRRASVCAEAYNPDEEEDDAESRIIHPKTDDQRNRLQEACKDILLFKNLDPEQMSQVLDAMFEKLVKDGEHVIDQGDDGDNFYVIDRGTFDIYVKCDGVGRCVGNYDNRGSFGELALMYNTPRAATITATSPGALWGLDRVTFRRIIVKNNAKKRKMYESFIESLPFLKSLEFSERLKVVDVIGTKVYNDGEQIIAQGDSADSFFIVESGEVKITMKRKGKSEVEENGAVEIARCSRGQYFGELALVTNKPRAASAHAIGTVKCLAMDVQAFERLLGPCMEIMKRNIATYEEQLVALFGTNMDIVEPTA
ATG4B inh: ATG4B protease inhibitors, primary screen, biochemical, fluorescence, uHTS | ATG4B cleavage of LC3-PLA2, NBD-HPC fluorescence, 1 h | inhibition, % at 8.33 µM | 340,000 compounds, 0.51% hits; in the data active = inhibition above about 40%
T cell HTS: modulators of CD8 T cell-vesicle binding, primary screen, mouse 2C CD8+ T cells, flow cytometry. 2C CD8+ T cell-vesicle binding; stronger effect = lower value. response (vesicle binding), % at 7 µM. 330,000 compounds, 0.068% hits. AID 2052, 2009;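 active = response, share of CD8 T cells binding vesicles, and their 90th percentile fluorescence all below set limits, cut at about 80% in these data, passing the limit was not always enough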;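 also: values below 100% mean blocked vesicle binding to the CD8+ T cells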
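Read-out – percent CD8+ FL2 mean versus row control · System – murine 2C transgenic CD8+ T lymphocytes · Times – 1.5 h cell–vesicle binding at 37 °C, then 20 min icy labelling · Control set – naked vesicles low, QL9 vesicles with vehicle high · Detection – cytometric PE anti-B7-1 and Alexa647 anti-CD8 signals after 1% paraformaldehyde fixation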
PKA-R1A activ: activators of PKA-R1A holoenzyme, primary screen, biochemical, fluorescence polarization, Cy5-IP20, bovine R1A, mouse PKAc. PKA-R1A dissociation; scaled: DMSO 0%, 113 µM cGMP 100%. activation, % at 11.4 µM. 340,000 compounds, 0.083% hits;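 active = percent activation above the mean of all tested compounds plus 3 SD, cut at about 19% in these data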;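 also: higher means more PKAc released from R1A so a rise in polarization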
HKDC1 act conf: HKDC1 hexokinase activators, confirmation, biochemical, single concentration. shares compounds with HKDC1 inhibitor. recombinant HKDC1, G6PDH/diaphorase resazurin fluorescence; stronger effect = lower value. inhibition, % at 20 µM. 740 compounds, 14% hits. AID 504708, 2011;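 active = inhibition at or below a set negative limit, negative inhibition meaning the enzyme was activated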
The depositor's hits bear a star; i = inactive; / = no result given.

SMILES | HKDC1 inhibitor | PfGluPho inh | PKA-R2B act | ATG4B inh | T cell HTS | PKA-R1A activ | HKDC1 act conf
CC(=O)N1CCN(c2ccc(NCc3ccccc3)cc2)CC1 | 2 | -6 | -8 | 0 | 382 | -6 | /
Cc1ccccc1C(=O)Nc1ccc2c(C#N)c3nc4ccccc4nc3n2c1 | 37* | 18 | 5 | -1 | 202 | -2 | 7
O=C(Nc1cc2c(cc1C(=O)O)OCCCO2)c1ccc(C(F)(F)F)cc1 | -3 | -11 | -5 | 10 | 217 | 2 | /
CC(=NNC(=S)Nc1cccc(C)c1)c1ccccn1 | -38 | 44 | -10 | -8 | / | -6 | -60*
O=C(COc1ccccc1)N=C1SC2CS(=O)(=O)CC2N1Cc1ccccc1 (stereo not drawn) | -6 | 11 | 4 | -7 | 488 | -1 | /
Cc1ccc(C)c(-n2nnnc2Sc2nnnn2-c2ccccc2)c1 | 47* | -5 | -9 | -8 | 188 | -5 | 39
O=C(NC1CC1)C(=O)c1c[nH]c2ccccc12 | -3 | 3 | 5 | -4 | 286 | 5 | /
COc1ccc(C(=O)N2CCN(c3cccc(C)c3C)CC2)cc1S(=O)(=O)NC1CC1 | -3 | 2 | 8 | -11 | / | -5 | /
Cc1nc(-c2ccc(S(=O)(=O)Nc3ccc(Br)cc3F)cc2)co1 | 0 | -5 | -13 | -6 | 448 | 6 | /
COc1ccc(C(=O)/C=C/Sc2nc3ccccc3o2)cc1 | 38* | 27 | 0 | -20 | 252 | -10 | 4
COc1ccc(Oc2cc(C)nc(Cl)n2)nn1 | -78 | -4 | 0 | -3 | 483 | -15 | -15
COCC(=O)Nc1c(C(=O)Nc2ccc3c(c2)OCO3)oc2ccccc12 | -4 | -2 | -7 | -6 | 266 | -1 | /
O=C(COC(=O)Cn1cc(C(F)(F)F)ccc1=O)Nc1ccccc1 | 1 | -13 | -11 | 7 | 316 | -4 | /
CCOC(=O)c1cc2c(=Cc3ccc(N(C)C)cc3)c3ccccc3n2[n+]1C | 37* | 50 | 2 | 22 | / | 6 | -8
CCN(CC)Cc1cc(O)c(CN(CC)CC)cc1O | 47* | 76* | 1 | -6 | / | 7 | 41
CN(C)S(=O)(=O)c1ccc2c(c1)nc(CCC(=O)NCC(=O)Nc1ccc(F)c(F)c1F)n2C | / | -9 | -11 | / | / | -7 | /
COc1ccc(C2=CC3=C(Br)C(=O)C(C)(OC(=O)c4ccco4)C(=O)C3=CO2)cc1 (stereo not drawn) | 42* | 10 | 0 | 82* | 776 | 0 | -7
CSc1nc(N)nc2c1ncn2CC(=O)N[C@H](C)c1cccc2ccccc12 | -55 | -67 | 7 | -11 | 393 | 7 | -74*
CC(C)c1nc2oc3c(NCCO)ncnc3c2c2c1COC(C)(C)C2 | 46* | 56 | 5 | -7 | 211 | 15 | 66
CC1CCCN(C(=O)c2ccc(-c3ccccc3Cl)o2)C1 (stereo not drawn) | -5 | -3 | 2 | 30 | 274 | 6 | /
O=C1NC(=O)/C(=C/c2ccc(-c3cc(C(=O)O)ccc3Cl)o2)S1 | 16 | -9 | -2 | 26 | 269 | 2 | /
CCOc1ccc(-n2c(SCc3cc(=O)oc4cc(C)ccc34)nnc2-c2cccnc2)cc1 | -4 | 16 | 8 | -8 | 348 | 8 | /
C[n+]1c(-c2ccccc2)cc2c(=Cc3ccccc3)c3ccccc3n21 | 42* | 21 | 8 | 18 | / | 1 | -18
CC(C)(C)c1ccc(-c2csc(NNC3=NCCCCC3)n2)cc1 | -61 | 24 | -9 | -6 | 192 | 2 | -39*
C[C@@H]1NS(=O)(=O)[C@H]2C[C@@H]3C=C[C@]2(O3)[C@H]1OC(=O)Nc1ccc(C(F)(F)F)cc1[N+](=O)[O-] | 2 | -7 | -14 | -4 | 498 | 3 | /
SMILES | HKDC1 inhibitor | PfGluPho inh | PKA-R2B act | ATG4B inh | T cell HTS | PKA-R1A activ | HKDC1 act conf
CC(C)[C@H](NC(=O)C1CC(=O)N(c2ccc(F)cc2)C1)C(=O)N1CCCCC1 (stereo partly drawn) | 2 | -11 | -8 | 0 | 118 | 2 | /
C/C(Cn1cnc([N+](=O)[O-])n1)=N\NC(=O)c1ccccc1 | -1 | 4 | -6 | -10 | 261 | 11 | /
O=C(c1c[nH]c(C(=O)C(Cl)(Cl)Cl)c1)c1ccccc1F | 37* | -6 | -2 | -9 | 418 | -12 | 1
Oc1c(Br)cc(Br)cc1/C=N/c1nc2c(s1)CCCC2 | 37* | 80* | 0 | 10 | 319 | -6 | -2
NC(=O)c1ccsc1NC(=O)c1ccc([N+](=O)[O-])o1 | 3 | 15 | -14 | -13 | 449 | -12 | /
COC1=CC(=O)C(C2CC(=O)c3c(O)cc(O)cc3O2)=CC1=O (stereo not drawn) | 60* | 124* | -5 | 0 | / | -2 | 40
O=C(CSc1nnc(CCCN2C(=O)c3cccc4cccc(c34)C2=O)n1-c1ccccc1)N1CCN(CCO)CC1 | 42* | 4 | 7 | 2 | 401 | 4 | 48
O=C(O)COc1ccc(/C=N/NC(=O)c2ccc(-c3csc(Nc4ccc(Cl)cc4)n3)cc2)cc1 | 76* | 30 | -3 | -2 | / | 0 | 24
COc1ccc(NC(=O)N(C)[C@H]2C[C@H]3c4[nH]c5ccccc5c4CCN3C(=O)[C@H]2CO)cc1 | / | -5 | 9 | / | / | -8 | /
CC(=NNC(=S)N1CC2CCC(CC2)C1)c1cnccn1 | -47 | 33 | -13 | -7 | / | 0 | -31
C[C@H]1CN([C@@H](C)CO)C(=O)CCCn2nncc2CO[C@H]1CN(C)C(=O)C1CCCCC1 | / | 3 | 0 | / | / | 4 | /
Cc1nc2oc3c(NCc4ccccc4)ncnc3c2c2c1COC(C)(C)C2 | 26 | 19 | -8 | -4 | 318 | -15 | /
COc1cc(OC)cc(OC(=O)C2CCN(C(=O)c3ccc(Cl)cc3)CC2)c1 | 5 | -23 | 16 | -4 | 448 | -6 | /
CC(Sc1ccc(S(=O)(=O)N2CCOCC2)cn1)C(=O)Nc1ccc(Cl)cc1Cl (stereo not drawn) | 3 | 10 | -2 | -7 | 452 | 3 | /
O=C1S/C(=C/c2ccc(N3CCOCC3)o2)C(=O)N1Cc1ccc(F)cc1 | -1 | 44 | 0 | -2 | i | 6 | /
CCOC(=O)Cn1c2ccc(F)cc2c2nc(C)sc21 | -62 | 23 | 0 | -4 | 201 | -4 | -37*
